Measurements: ChEMBL document CHEMBL1275435, “A naturally occurring proline-to-alanine amino acid change in Fks1p in Candida parapsilosis, Candida orthopsilosis, and Candida metapsilosis accounts for reduced echinocandin susceptibility” (Antimicrob Agents Chemother, 2008)
In brackets after ≈: the same amount, converted by molar mass. *1 amine or outer side, *2 acyl side, *3 side chain or, on linkers, in order; H or OH if unused. Where a SMILES comes first, the peptide text is derived from it. Bridges are numbered along the chain shown (N, C = ends). [ ]: non-standard residue; d: D form. The star is where a group is joined. hTyr(3S-OH,4S-OH,3'-OSO3H) = N[C@H](C(=O)O)[C@H](O)[C@@H](O)c1ccc(O)c(OS(=O)(=O)O)c1; Orn(4R-OH,5R-OH) = O=C([C@H](C[C@@H](O)[C@@H](O)N[*:3])N[*:1])[*:2]; Pro(3S-OH,4S-Me) = C[C@H]1CN[C@H](C(=O)O)[C@H]1O; X1 = CCCCCOc1ccc(-c2cc(-c3ccc(C(=O)*)cc3)no2)cc1; Gln(3R-OH) = NC(=O)C[C@@H](O)[C@H](N)C(=O)O; Hyp = O=C(O)[C@@H]1C[C@@H](O)CN1

Assays:
[1] = Inhibition of Candida albicans M122 glucan synthase assessed as [3H]UDPG incorporation
In short: (§1)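 Cells were grown with vigorous shaking at 30°C to early stationary phase in YPD. Membrane GS was partially purified by product entrapment, using 10-fold more cells for low-activity strains. The polymerization assay was started by adding GS, with drug serially diluted from 0.01 to 10,000 ng/ml. Reactions ran 60 min at 25°C and were stopped on ice. IC50 came from sigmoidal variable-slope fits, as arithmetic means ± SD of three repetitions on three days.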

[2] = Inhibition of Candida albicans ATCC 90028 glucan synthase assessed as [3H]UDPG incorporation; in short: as §1
[3] = Inhibition of Candida parapsilosis H5 glucan synthase assessed as [3H]UDPG incorporation; in short: as §1
Saccharomyces cerevisiae [4] = assay: Antifungal activity against FKS1 deficient Saccharomyces cerevisiae BY4742 by CLSI method; type: functional
Candida parapsilosis [5] = assay: Antifungal activity against Candida parapsilosis H4 by CLSI method; type: functional; settings: Lodderomyces parapsilosis
[6] = Inhibition of Candida glabrata T51916 glucan synthase assessed as [3H]UDPG incorporation; set-up: species or system Nakaseomyces glabratus; in short: as §1
[7] = Inhibition of Candida parapsilosis H4 glucan synthase assessed as [3H]UDPG incorporation; in short: as §1
Candida albicans [8] = assay: Antifungal activity against Candida albicans ATCC 90028 by CLSI method; type: functional
Candida parapsilosis [9] = assay: Antifungal activity against Candida parapsilosis ATCC 22019 by CLSI method; type: functional; settings: Lodderomyces parapsilosis
[10] = Inhibition of Candida orthopsilosis H10 glucan synthase assessed as [3H]UDPG incorporation; in short: as §1
[11] = Inhibition of Candida glabrata ATCC 90030 glucan synthase assessed as [3H]UDPG incorporation; set-up: species or system Nakaseomyces glabratus; in short: as §1
Candida orthopsilosis [12] = assay: Antifungal activity against Candida orthopsilosis 981224 by CLSI method; type: functional; settings: Lodderomyces orthopsilosis
Candida orthopsilosis [13] = assay: Antifungal activity against Candida orthopsilosis H10 by CLSI method; type: functional; settings: Lodderomyces orthopsilosis
[14] = Inhibition of Candida metapsilosis am-2006-0113 glucan synthase assessed as [3H]UDPG incorporation; in short: as §1
Candida parapsilosis [15] = assay: Antifungal activity against Candida parapsilosis H5 by CLSI method; type: functional; settings: Lodderomyces parapsilosis
[16] = Inhibition of Saccharomyces cerevisiae BY4742-FKS1P649A mutant glucan synthase assessed as [3H]UDPG incorporation; in short: as §1
Nakaseomyces glabratus [17] = assay: Antifungal activity against Candida glabrata T51916 by CLSI method; type: functional
Candida albicans [18] = assay: Antifungal activity against Candida albicans ATCC 36082 by CLSI method; type: functional
Candida albicans [19] = assay: Antifungal activity against Candida albicans M122 by CLSI method; type: functional
[20] = Inhibition of Candida metapsilosis 960161 glucan synthase assessed as [3H]UDPG incorporation; in short: as §1
[21] = Inhibition of Candida orthopsilosis 981224 glucan synthase assessed as [3H]UDPG incorporation; in short: as §1
Saccharomyces cerevisiae [22] = assay: Antifungal activity against Saccharomyces cerevisiae BY4742-FKS1P649A mutant by CLSI method; type: functional
In short: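 Broth microdilution following CLSI M27-A2, run in YPD broth (1% yeast extract, 2% Bacto peptone, 2% dextrose). MICs are geometric means of at least three repetitions on three separate days.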

Saccharomyces cerevisiae [23] = assay: Antifungal activity against Saccharomyces cerevisiae BY4742 by CLSI method; type: functional
Nakaseomyces glabratus [24] = assay: Antifungal activity against Candida glabrata ATCC 90030 by CLSI method; type: functional
Candida metapsilosis [25] = assay: Antifungal activity against Candida metapsilosis 960161 by CLSI method; type: functional; settings: Lodderomyces metapsilosis
Candida albicans [26] = assay: Antifungal activity against Candida albicans Sc5314 by CLSI method; type: functional
[27] = Inhibition of Candida albicans Sc5314 glucan synthase assessed as [3H]UDPG incorporation; in short: as §1
[28] = Inhibition of Candida parapsilosis ATCC 22019 glucan synthase by assessed as [3H]UDPG incorporation; in short: as §1
[29] = Inhibition of Candida albicans ATCC 36082 glucan synthase assessed as [3H]UDPG incorporation; in short: as §1
Candida metapsilosis [30] = assay: Antifungal activity against Candida metapsilosis am-2006-0113 by CLSI method; type: functional; settings: Lodderomyces metapsilosis
[31] = Inhibition of Saccharomyces cerevisiae BY4742 glucan synthase assessed as [3H]UDPG incorporation; in short: as §1

CCCCCOc1ccc(-c2cc(-c3ccc(C(=O)N[C@H]4C[C@@H](O)[C@@H](O)NC(=O)[C@@H]5[C@@H](O)[C@@H](C)CN5C(=O)[C@H]([C@H](O)CC(N)=O)NC(=O)[C@H]([C@H](O)[C@@H](O)c5ccc(O)c(OS(=O)(=O)O)c5)NC(=O)[C@@H]5C[C@@H](O)CN5C(=O)[C@H]([C@@H](C)O)NC4=O)cc3)no2)cc1 [MICAFUNGIN] (X1-[Orn(4R-OH,5R-OH)]T[Hyp][hTyr(3S-OH,4S-OH,3'-OSO3H)][Gln(3R-OH)][Pro(3S-OH,4S-Me)]; lactam 1-C)
IC50 [1]: 0.9431 µg/mL (≈ 0.742 µM)
Ki [1]: 2.59 µg/mL (≈ 2.04 µM)
IC50 [2]: 0.0102 µg/mL (≈ 0.00803 µM)
Ki [2]: 0.0235 µg/mL (≈ 0.0185 µM)
IC50 [3]: 0.49363 µg/mL (≈ 0.389 µM)
Ki [3]: 0.261 µg/mL (≈ 0.205 µM)
MIC (Saccharomyces cerevisiae [4]): 0.015 µg/mL (≈ 0.0118 µM)
MIC (Candida parapsilosis [5]): 1.12 µg/mL (≈ 0.882 µM)
IC50 [6]: 0.11235 µg/mL (≈ 0.0884 µM)
Ki [6]: 0.51 µg/mL (≈ 0.401 µM)
IC50 [7]: 0.34083 µg/mL (≈ 0.268 µM)
Ki [7]: 0.486 µg/mL (≈ 0.383 µM)
MIC (Candida albicans [8]): 0.03 µg/mL (≈ 0.0236 µM)
MIC (Candida parapsilosis [9]): 1.6 µg/mL (≈ 1.26 µM)
IC50 [10]: 0.1527 µg/mL (≈ 0.12 µM)
Ki [10]: 0.1775 µg/mL (≈ 0.14 µM)
IC50 [11]: 0.00068 µg/mL (≈ 0.000535 µM)
MIC (Candida orthopsilosis [12]): 1.26 µg/mL (≈ 0.992 µM)
MIC (Candida orthopsilosis [13]): 0.63 µg/mL (≈ 0.496 µM)
IC50 [14]: 0.07032 µg/mL (≈ 0.0554 µM)
Ki [14]: 0.266 µg/mL (≈ 0.209 µM)
MIC (Candida parapsilosis [15]): 1.26 µg/mL (≈ 0.992 µM)
IC50 [16]: 5.199 µg/mL (≈ 4.09 µM)
Ki [16]: 5.7065 µg/mL (≈ 4.49 µM)
MIC (Nakaseomyces glabratus [17]): 0.4 µg/mL (≈ 0.315 µM)
MIC (Candida albicans [18]): 0.02 µg/mL (≈ 0.0157 µM)
MIC (Candida albicans [19]): 0.25 µg/mL (≈ 0.197 µM)
IC50 [20]: 0.11373 µg/mL (≈ 0.0895 µM)
Ki [20]: 0.3825 µg/mL (≈ 0.301 µM)
IC50 [21]: 0.07752 µg/mL (≈ 0.061 µM)
Ki [21]: 0.248 µg/mL (≈ 0.195 µM)
MIC (Saccharomyces cerevisiae [22]): 0.5 µg/mL (≈ 0.394 µM)
MIC (Saccharomyces cerevisiae [23]): 0.03 µg/mL (≈ 0.0236 µM)
MIC (Nakaseomyces glabratus [24]): 0.06 µg/mL (≈ 0.0472 µM)
MIC (Candida metapsilosis [25]): 1.59 µg/mL (≈ 1.25 µM)
MIC (Candida albicans [26]): 0.05 µg/mL (≈ 0.0394 µM)
IC50 [27]: 0.05825 µg/mL (≈ 0.0459 µM)
Ki [27]: 0.0275 µg/mL (≈ 0.0216 µM)
IC50 [28]: 0.24527 µg/mL (≈ 0.193 µM)
Ki [28]: 0.476 µg/mL (≈ 0.375 µM)
IC50 [29]: 0.01888 µg/mL (≈ 0.0149 µM)
Ki [29]: 0.0155 µg/mL (≈ 0.0122 µM)
MIC (Candida metapsilosis [30]): 1.59 µg/mL (≈ 1.25 µM)
IC50 [31]: 0.15945 µg/mL (≈ 0.126 µM)
Ki [31]: 0.17901 µg/mL (≈ 0.141 µM)

CC[C@H](C)C[C@H](C)CCCCCCCCC(=O)N[C@H]1C[C@@H](O)[C@@H](NCCN)NC(=O)[C@@H]2[C@@H](O)CCN2C(=O)[C@H]([C@H](O)CCN)NC(=O)[C@H]([C@H](O)[C@@H](O)c2ccc(O)cc2)NC(=O)[C@@H]2C[C@@H](O)CN2C(=O)[C@H]([C@@H](C)O)NC1=O [CASPOFUNGIN]
IC50 [1]: 0.07948 µg/mL (≈ 0.0727 µM)
Ki [1]: 0.292 µg/mL (≈ 0.267 µM)
IC50 [2]: 0.00052 µg/mL (≈ 0.000476 µM)
Ki [2]: 0.00095 µg/mL (≈ 0.000869 µM)
IC50 [3]: 0.01253 µg/mL (≈ 0.0115 µM)
Ki [3]: 0.00601 µg/mL (≈ 0.0055 µM)
MIC (Saccharomyces cerevisiae [4]): 0.02 µg/mL (≈ 0.0183 µM)
MIC (Candida parapsilosis [5]): 2.24 µg/mL (≈ 2.05 µM)
IC50 [6]: 0.1575 µg/mL (≈ 0.144 µM)
Ki [6]: 0.1945 µg/mL (≈ 0.178 µM)
IC50 [7]: 0.07919 µg/mL (≈ 0.0724 µM)
Ki [7]: 0.00393 µg/mL (≈ 0.00359 µM)
MIC (Candida albicans [8]): 0.2 µg/mL (≈ 0.183 µM)
MIC (Candida parapsilosis [9]): 1.4 µg/mL (≈ 1.28 µM)
IC50 [10]: 0.05816 µg/mL (≈ 0.0532 µM)
Ki [10]: 0.00429 µg/mL (≈ 0.00392 µM)
IC50 [11]: 0.00312 µg/mL (≈ 0.00285 µM)
MIC (Candida orthopsilosis [12]): 0.79 µg/mL (≈ 0.723 µM)
MIC (Candida orthopsilosis [13]): 1 µg/mL (≈ 0.915 µM)
IC50 [14]: 0.04028 µg/mL (≈ 0.0368 µM)
Ki [14]: 0.0769 µg/mL (≈ 0.0703 µM)
MIC (Candida parapsilosis [15]): 2.24 µg/mL (≈ 2.05 µM)
IC50 [16]: 1.32867 µg/mL (≈ 1.22 µM)
Ki [16]: 1.215 µg/mL (≈ 1.11 µM)
MIC (Nakaseomyces glabratus [17]): 2 µg/mL (≈ 1.83 µM)
MIC (Candida albicans [18]): 0.2 µg/mL (≈ 0.183 µM)
MIC (Candida albicans [19]): 4 µg/mL (≈ 3.66 µM)
IC50 [20]: 0.02515 µg/mL (≈ 0.023 µM)
Ki [20]: 0.08045 µg/mL (≈ 0.0736 µM)
IC50 [21]: 0.07526 µg/mL (≈ 0.0688 µM)
Ki [21]: 0.0074 µg/mL (≈ 0.00677 µM)
MIC (Saccharomyces cerevisiae [22]): 0.5 µg/mL (≈ 0.457 µM)
MIC (Saccharomyces cerevisiae [23]): 0.03 µg/mL (≈ 0.0274 µM)
MIC (Nakaseomyces glabratus [24]): 0.1 µg/mL (≈ 0.0915 µM)
MIC (Candida metapsilosis [25]): 1 µg/mL (≈ 0.915 µM)
MIC (Candida albicans [26]): 0.4 µg/mL (≈ 0.366 µM)
Ki [27]: 0.00297 µg/mL (≈ 0.00272 µM)
IC50 [28]: 0.02121 µg/mL (≈ 0.0194 µM)
Ki [28]: 0.04799 µg/mL (≈ 0.0439 µM)
IC50 [29]: 0.0006 µg/mL (≈ 0.000549 µM)
Ki [29]: 0.00046 µg/mL (≈ 0.000421 µM)
MIC (Candida metapsilosis [30]): 0.79 µg/mL (≈ 0.723 µM)
IC50 [31]: 0.06554 µg/mL (≈ 0.0599 µM)
Ki [31]: 0.18394 µg/mL (≈ 0.168 µM)
